Key:
Type in all cases: functional, cell-based
[1] = biological target: T1, 5-hydroxytryptamine receptor 6 (Homo sapiens, UniProt P50406); experiment: Antagonist activity at human recombinant 5HT6 receptor expressed in HEK293 cells assessed as inhibition of 5HT-induced cAMP accumulation at 10 uM pretreated for 10 mins before 5HT addition measured after 1 hr relative to control
Summary of the method: (§1)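 Cells kept at 37 °C under 5% CO2/95% air were suspended in PBS with 2 mM IBMX. They were pretreated with compound (or not) for 10 min, then stimulated with 5-HT for 30 min. HTRF cAMP detection used d2-labelled cAMP and cryptate-labelled anti-cAMP antibody, 1 h at room temperature. Read-out was excitation 314 nm, emission 668 and 620 nm. Results are percent inhibition versus untreated controls.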

[2] = biological target: 5-hydroxytryptamine receptor 4 (Homo sapiens) (UniProt Q13639); experiment: Antagonist activity at human recombinant 5HT4 receptor expressed in HEK293 cells assessed as inhibition of 5HT-induced cAMP accumulation at 10 uM pretreated for 10 mins before 5HT addition measured after 1 hr relative to control; summary of the method: as §1
[3] = biological target: 5-hydroxytryptamine receptor 7 (Homo sapiens) (UniProt P34969); experiment: Antagonist activity at human recombinant 5HT7 receptor expressed in HEK293 cells assessed as inhibition of 5HT-induced cAMP accumulation at 10 uM pretreated for 10 mins before 5HT addition measured after 1 hr relative to control; summary of the method: as §1
[4] = biological target: T1, 5-hydroxytryptamine receptor 6; experiment: Antagonist activity at human recombinant 5HT6 receptor expressed in HEK293 cells assessed as inhibition of 5HT-induced cAMP accumulation pretreated for 10 mins before 5HT addition measured after 1 hr; summary of the method: as §1

5-hydroxytryptamine receptor 4 (Homo sapiens), sequence (Q13639 whole entry): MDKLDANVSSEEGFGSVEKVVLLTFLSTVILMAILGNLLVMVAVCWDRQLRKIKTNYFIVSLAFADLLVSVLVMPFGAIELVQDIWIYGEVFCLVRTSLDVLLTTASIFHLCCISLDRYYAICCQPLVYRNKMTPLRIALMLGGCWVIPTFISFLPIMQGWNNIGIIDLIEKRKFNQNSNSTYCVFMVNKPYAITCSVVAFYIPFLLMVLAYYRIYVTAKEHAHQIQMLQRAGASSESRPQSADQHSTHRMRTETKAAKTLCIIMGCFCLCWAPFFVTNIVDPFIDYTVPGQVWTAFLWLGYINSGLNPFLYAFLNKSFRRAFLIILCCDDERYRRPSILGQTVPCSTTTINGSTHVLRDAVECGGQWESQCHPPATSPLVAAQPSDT
T1 sequence (P50406 whole entry): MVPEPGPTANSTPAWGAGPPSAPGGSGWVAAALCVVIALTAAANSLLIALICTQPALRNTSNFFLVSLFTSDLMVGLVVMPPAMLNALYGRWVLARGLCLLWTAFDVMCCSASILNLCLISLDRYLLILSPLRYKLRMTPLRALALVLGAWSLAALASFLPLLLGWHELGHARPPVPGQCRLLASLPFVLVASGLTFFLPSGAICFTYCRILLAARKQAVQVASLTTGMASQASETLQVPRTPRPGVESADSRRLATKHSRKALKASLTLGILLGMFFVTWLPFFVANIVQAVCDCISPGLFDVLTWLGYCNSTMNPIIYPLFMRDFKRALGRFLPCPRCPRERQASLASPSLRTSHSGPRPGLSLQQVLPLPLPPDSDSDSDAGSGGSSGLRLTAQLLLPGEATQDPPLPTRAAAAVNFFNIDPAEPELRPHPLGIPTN
5-hydroxytryptamine receptor 7 (Homo sapiens), sequence (P34969 whole entry): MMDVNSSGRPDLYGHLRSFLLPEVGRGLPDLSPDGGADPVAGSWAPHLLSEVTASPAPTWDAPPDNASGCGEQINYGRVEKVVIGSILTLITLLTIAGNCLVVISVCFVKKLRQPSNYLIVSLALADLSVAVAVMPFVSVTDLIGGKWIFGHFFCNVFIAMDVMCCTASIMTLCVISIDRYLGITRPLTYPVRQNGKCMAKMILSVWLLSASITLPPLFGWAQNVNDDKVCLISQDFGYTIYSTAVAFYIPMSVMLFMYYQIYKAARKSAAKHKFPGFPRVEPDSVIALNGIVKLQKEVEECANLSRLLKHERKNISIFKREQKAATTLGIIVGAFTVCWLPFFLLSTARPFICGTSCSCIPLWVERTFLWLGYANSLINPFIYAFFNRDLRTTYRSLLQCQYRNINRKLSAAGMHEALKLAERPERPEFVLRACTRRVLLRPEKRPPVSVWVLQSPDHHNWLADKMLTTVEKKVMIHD

Structure (SMILES) | inhibition [1] [%] | inhibition [2] [%] | inhibition [3] [%] | IC50 [4] [nM]
Cc1c(/C=N/N2CCN(C)CC2)c2ccccc2n1S(=O)(=O)c1ccc([N+](=O)[O-])cc1 | 52.4 |  |  | 
COc1ccc(NS(=O)(=O)c2ccc(I)cc2)cc1N1CCN(C)CC1 |  | 5.8 | 5 | 
Cc1c(/C=N/N2CCN(C)CC2)c2ccccc2n1S(=O)(=O)c1ccc(Cl)c2nonc12 | 27.2 |  |  | 
COc1cc(C)c(Cl)cc1S(=O)(=O)n1c(-c2ccccc2)c(/C=N/N2CCN(C)CC2)c2ccccc21 | 55.3 | 13 | 72.8 | 7400
CC1CCN(CC[C@H]2CCCN2S(=O)(=O)c2cccc(O)c2)CC1 |  |  | 104 | 
CCCCN(CCCC)c1cccc2c(S(=O)(=O)n3c(-c4ccccc4)c(/C=N/N4CCN(C)CC4)c4ccccc43)cccc12 | 21.8 |  |  | 
Cc1c(/C=N/N2CCN(C)CC2)c2ccccc2n1S(=O)(=O)c1ccc(I)cc1 | 13.5 |  |  | 
COc1cc(C)c(Cl)cc1S(=O)(=O)n1c(C)c(/C=N/N2CCN(C)CC2)c2ccccc21 | 88.6 | 17.9 | 18.4 | 2400
Cc1c(C)c(S(=O)(=O)n2c(-c3ccccc3)c(/C=N/N3CCN(C)CC3)c3ccccc32)c(C)c2c1OC(C)(C)CC2 | 20.6 |  |  | 
Cc1c(/C=N/N2CCN(C)CC2)c2ccccc2n1S(=O)(=O)c1ccc(/N=N/c2ccc(N(C)C)cc2)cc1 | 16.1 |  |  | 
Cc1c(/C=N/N2CCN(C)CC2)c2ccccc2n1S(=O)(=O)c1cccc2c(N(C)C)cccc12 | 9.5 |  |  | 
Cc1c(/C=N/N2CCN(C)CC2)c2ccccc2n1S(=O)(=O)c1ccc(F)cc1 | 71.7 | 83 | 12.3 | 4740
CCc1ccc2ccccc2c1S(=O)(=O)n1c(C)c(/C=N/N2CCN(C)CC2)c2ccccc21 | 12.2 |  |  | 
Cc1ccc(S(=O)(=O)n2c(C)c(/C=N/N3CCN(C)CC3)c3ccccc32)cc1 | 49.1 |  |  | 
Cc1c(/C=N/N2CCN(C)CC2)c2ccccc2n1S(=O)(=O)c1ccc(-c2ccc(Cl)cc2)cc1 | 0.1 |  |  | 
Cc1c(/C=N/N2CCN(C)CC2)c2ccccc2n1S(=O)(=O)c1ccc2ccccc2c1 | 78.9 | 92.2 | 17.1 | 2040
CCCCN(CCCC)c1cccc2c(S(=O)(=O)n3c(C)c(/C=N/N4CCN(C)CC4)c4ccccc43)cccc12 | 44.6 |  |  | 
Cc1c(C)c(S(=O)(=O)n2c(-c3ccccc3)c(/C=N/N3CCN(C)CC3)c3ccccc32)c(C)c2c1OC(C)(C)C2 | 22.4 |  |  | 

Further lines, results first:

inhibition [1] [%] | inhibition [2] [%] | inhibition [3] [%] | IC50 [4] [nM] | Structure (SMILES)
35.4 |  |  |  | CC(C)c1ccc(S(=O)(=O)n2c(-c3ccccc3)c(/C=N/N3CCN(C)CC3)c3ccccc32)cc1
31.2 |  |  |  | COc1ccc(S(=O)(=O)n2c(-c3ccccc3)c(/C=N/N3CCN(C)CC3)c3ccccc32)cc1
30.5 |  |  |  | CN1CCN(/N=C/c2c(-c3ccccc3)n(S(=O)(=O)c3ccc(Cl)cc3)c3ccccc23)CC1
15.1 |  |  |  | Cc1c(/C=N/N2CCN(C)CC2)c2ccccc2n1S(=O)(=O)c1ccc(-c2ccccc2)cc1
38.7 |  |  |  | CN1CCN(/N=C/c2c(-c3ccccc3)n(S(=O)(=O)c3ccc(OC(F)(F)F)cc3)c3ccccc23)CC1
74.2 | 37.3 | 28.5 | 2900 | CN1CCN(/N=C/c2c(-c3ccccc3)n(S(=O)(=O)c3ccc(F)cc3)c3ccccc23)CC1
14.3 |  |  |  | CCCCc1ccc(S(=O)(=O)n2c(-c3ccccc3)c(/C=N/N3CCN(C)CC3)c3ccccc32)cc1
85.3 | 65 | 42.2 | 1400 | CN1CCN(/N=C/c2c(-c3ccccc3)n(S(=O)(=O)c3cccc4c(N(C)C)cccc34)c3ccccc23)CC1
24.3 |  |  |  | CN1CCN(/N=C/c2c(-c3ccccc3)n(S(=O)(=O)c3ccc(I)cc3)c3ccccc23)CC1
67.4 | 31.1 | 46.4 | 3600 | CN1CCN(/N=C/c2c(-c3ccccc3)n(S(=O)(=O)c3cn(C)cn3)c3ccccc23)CC1
83.5 | 79.9 | 34.6 | 1800 | CN1CCN(/N=C/c2c(-c3ccccc3)n(S(=O)(=O)c3ccccc3)c3ccccc23)CC1
54 | 9.4 | 5 | 6600 | CN1CCN(/N=C/c2c(-c3ccccc3)n(S(=O)(=O)c3cccc4ccccc34)c3ccccc23)CC1
39.6 |  |  |  | CN1CCN(/N=C/c2c(-c3ccccc3)n(S(=O)(=O)c3ccc4ccccc4c3)c3ccccc23)CC1
36.5 |  |  |  | CN1CCN(/N=C/c2c(-c3ccccc3)n(S(=O)(=O)Cc3ccccc3)c3ccccc23)CC1
33.2 |  |  |  | Cc1ccc(S(=O)(=O)n2c(-c3ccccc3)c(/C=N/N3CCN(C)CC3)c3ccccc32)cc1

From ChEMBL document CHEMBL2413033, “Design and synthesis of novel series of 5-HT6 receptor ligands having indole, a central aromatic core and 1-amino-4 methyl piperazine as a positive ionizable group” (Bioorg Med Chem, 2013)
